Arr AP2 block = inhibitors of beta-arrestin/AP2 binding, primary screen, biochemical, GPCR trafficking, flow cytometry | FITC-arrestin peptide / GST-AP2 beads; AP2 beta2 appendage carries R879A mutation | inhibition, % at 10 µM | actives 0.31% (n = 340,000) | AID 504490, 2011;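 active = inhibition above a set limit, near 3 SD of compounds lacking own fluorescence, cut at about 54% in these data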;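 also: plate controls were DMSO wells for no effect and 5 µM unlabelled arrestin peptide for full effect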
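system = GST-tagged AP2 beta2-adaptin appendage (R879A) on 4 µm glutathione beads | reagent = FITC-labelled arrestin peptide probe, 50 nM final | schedule = compound with beads 12 min RT, then probe 1 h RT | signal = HyperCyt-sampled flow cytometry, FL1 channel, ex 488/em 535 nm | read-out = percent response from loss of bead-bound FITC fluorescence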
PolyA inhibitor = polyadenylation inhibitors in yeast reporter cells, primary screen, luminescence, S. cerevisiae. activity score, % at 12 µM. actives 0.02% (n = 300,000). AID 1875, 2009. S. cerevisiae SKY197-pL101 polyadenylation reporter, beta-gal luminescence; efflux-impaired pdr1/pdr3 knockout yeast; score 100 = 6 SD above DMSO;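 active = lowest replicate activity score at least 50, where 100 means six control SD above control mean; inconclusive = lowest score under 50 but half or more replicates reach 50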;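 also: yeast exposed to compound for 9 h at 30 °C; higher score means more reporter readthrough which indicates perturbed polyadenylation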
NALP3 yeast inh = NALP3 inflammasome inhibitors in reconstituted yeast, primary screen, luminescence, uHTS; Yeast reconstituted NLRP3/ASC/caspase-1, beta-gal luminescence, 24 h; inhibition, % at 10 µM; actives 0.39% (n = 330,000);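 active = inhibition of 50% or more; inactive = inhibition below 50%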;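 also: plate controls were induced DMSO wells for no effect and uninduced yeast grown without galactose for full effect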
ALR H2O2 inh = inhibitors of human ALR sulfhydryl oxidase, primary screen, biochemical, H2O2 detection, HRP-luminol luminescence, single point; FAD-linked sulfhydryl oxidase ALR (Homo sapiens), P55789; actives 3.8% (n = 290,000); purified ALR, DTT oxidation; AID 485317, 2010; inhibition, % (no concentration beside the values);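 active = mean replicate inhibition above about 79%, with every replicate also reaching it, limit read from the data; inconclusive = only one of the two criteria met; inactive = mean below limit and not every replicate reaching it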
Target sequence (P55789 whole entry, looked up): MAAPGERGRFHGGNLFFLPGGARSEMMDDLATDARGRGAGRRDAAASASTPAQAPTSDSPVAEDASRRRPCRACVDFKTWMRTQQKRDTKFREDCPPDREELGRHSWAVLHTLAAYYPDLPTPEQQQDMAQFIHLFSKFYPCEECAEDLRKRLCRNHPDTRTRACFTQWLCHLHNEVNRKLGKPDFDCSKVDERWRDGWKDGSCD
DSG3 Ab inh = inhibitors of pemphigus antibody binding to DSG3, primary screen, biochemical, bead-based, flow cytometry, scFv-GFP. Desmoglein-3 (Homo sapiens), P32926. DSG3-coupled beads, scFv-anti-DSG3-GFP binding; active compounds read low. binding (percent of control), % at 10 µM. actives 0.48% (n = 310,000). AID 588358, 2011;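 active = binding more than 3 SD below its plate's average and above zero; inconclusive = below that plate limit but binding exactly zero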;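 also: hits lower antibody fragment binding to DSG3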
NALP1 yeast inh = NALP1 inflammasome inhibitors in reconstituted yeast, colorimetric, S. cerevisiae, triplicate retest; actives 0.61% (n = 280,000); AID 2071, 2009; inhibition, % at 10 µM; S. cerevisiae NALP1/ASC/caspase-1 growth, X-gal OD620, 72 h; in the data active = inhibition mostly above about 24%, no sharp cut-off; inactive = mostly below about 32%
* = called active by the depositor; ? = inconclusive; · = no result shown. Rows were chosen to be rich in hits. Some 4.6% of all compounds tested hit in one or more screens of this group.

SMILES	Arr AP2 block	PolyA inhibitor	NALP3 yeast inh	ALR H2O2 inh	DSG3 Ab inh	NALP1 yeast inh
CN(C(=O)COC(=O)c1ccc(-c2ccc(O)cc2)cc1)C1CCS(=O)(=O)C1 (stereo unspecified)	0	-5	5	39	70*	10
O=C(CNC(=O)c1ccco1)OCc1ccccc1F	18	·	16	-1	91	·
Cn1c(-c2cccc(Br)c2)cnc1NCc1ccccc1O	31	-9	22	?	113	24
Cc1cccc(N2CCN(C(=O)C3CCN(S(=O)(=O)c4c(C)noc4C)CC3)CC2C)c1 (stereo unspecified)	-2	16	3	98*	46*	4
CCn1c(-c2ccc(N)cc2)nc2ccccc21	4	0	13	92*	106	-2
CCN(C(=O)CSc1nc(-c2ccccc2)c(-c2ccccc2)[nH]1)C1CCS(=O)(=O)C1 (stereo unspecified)	4	12	-19	99*	108	-1
CCOC(=O)c1ccc(S(=O)(=O)N2CCN(C(=O)C3CSC4(C)CCC(=O)N34)CC2)cc1 (stereo unspecified)	4	·	15	-6	100	·
C/C(=N\NC(=O)c1cc(-c2cccc([N+](=O)[O-])c2)n[nH]1)c1ccc(F)cc1	-14	23	-4	3	94	-7
NS(=O)(=O)c1ccc(CNC(=O)c2cc(-c3cccnc3)nc3ccc(Br)cc23)cc1	3	8	15	-1	96	4
COc1cc(/C=C(\C#N)C(=O)NCC2CCCO2)ccc1OCC(N)=O (stereo unspecified)	-13	-3	7	95*	118	-7
COc1cccc(/C=C2\Oc3cc(OC(=O)N4CCOCC4)ccc3C2=O)c1	28	11	25	1	·	4
COc1ccc(N2C(=S)NC3N2C(=S)NC3(C)c2ccccc2)cc1 (stereo unspecified)	-19	-1	13	98*	88	-26
Cc1cc(=O)n(C)c(=O)n1CCCCCCOc1cccc([N+](=O)[O-])c1	4	6	17	·	89	-25
O=C(CN1C2=NCCN2c2ccccc21)C12CC3CC(CC(C3)C1)C2	-1	5	21	98*	115	13
CSc1ccc2c(c1)C(N1CCN(C)CC1)Cc1ccc(F)cc1S2 (stereo unspecified)	1	-1	26	3	97	·
Cc1cccc(C)c1NC(=O)c1cc(S(=O)(=O)N2CCC3(CC2)OCCO3)ccc1F	·	·	·	·	99	·
Cc1ccc(S(=O)(=O)/N=c2\ccc(Cl)cn2C(F)F)cc1	36	0	-5	1	102	38*
Nc1nc(N)nc(-c2ccccc2)n1	2	8	2	-7	107	11
CCOC(=O)c1c(C)[nH]c(C2=NNC(=NC3CC3)SC2)c1C	34	9	7	98*	97	-5
CC1CCC(NC(=O)c2cc(S(=O)(=O)N3CCCCC3)ccc2N2CCOCC2)CC1 (stereo unspecified)	-7	·	11	-6	107	·
COC(=O)CCCC1=CC2=C(c3ccccc3)C(=O)C(C)(OC(=O)C3CCCC3)C(=O)C2=CN1Cc1ccc2c(c1)OCO2 (stereo unspecified)	25	-6	-5	-36	109	-4
O=C(Nc1ccc(C(=O)N2CCCC2)cc1)c1cc(F)c(F)cc1Cl	·	·	·	·	97	·
COc1ccc(/C=C/C(=O)NCCSCc2ccco2)cc1OC	-1	11	10	·	·	39*
OCCn1c(-c2ccc(F)cc2)csc1=Nc1ccccc1	3	-5	24	96*	·	53
CCN(CC)CCCN(Cc1cc2ccc(C)c(C)c2[nH]c1=O)C(=O)NC1CCCCC1	8	0	13	3	98	23*

From PubChem BioAssay
